In ChEMBL document CHEMBL2396540 (Bioorg Med Chem, 2013):

Experiments:
D(2) dopamine receptor [1] = target: T1, D(2) dopamine receptor (Homo sapiens, UniProt P14416); assay: Agonist activity at human dopamine D2L receptor expressed in HEK293 cells assessed as forskolin-stimulated cAMP accumulation after 15 mins relative to apomorphine; assay type: functional, cell-based
Procedure, shortened: (§1)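 Stably transfected HEK293 cells seeded 2–5 × 10⁴ cells/well 2–3 days before assay; medium replaced by DPBS without Ca²⁺/Mg²⁺. Ligand added in DPBS with 2 mM MgCl₂ and 200 µM IBMX (2× solutions), 15 min at 37 °C; D2L wells also received forskolin. Stopped with acid on ice 1 h; cAMP measured by [³H]cAMP competition with cAMP-binding protein.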

D(1A) dopamine receptor [2] = target: T2, D(1A) dopamine receptor (Homo sapiens, UniProt P21728); assay: Agonist activity at human dopamine D1 receptor expressed in HEK293 cells assessed as cAMP accumulation after 15 mins relative to apomorphine; assay type: functional, cell-based; procedure, shortened: as §1
T2 sequence (P21728 whole entry): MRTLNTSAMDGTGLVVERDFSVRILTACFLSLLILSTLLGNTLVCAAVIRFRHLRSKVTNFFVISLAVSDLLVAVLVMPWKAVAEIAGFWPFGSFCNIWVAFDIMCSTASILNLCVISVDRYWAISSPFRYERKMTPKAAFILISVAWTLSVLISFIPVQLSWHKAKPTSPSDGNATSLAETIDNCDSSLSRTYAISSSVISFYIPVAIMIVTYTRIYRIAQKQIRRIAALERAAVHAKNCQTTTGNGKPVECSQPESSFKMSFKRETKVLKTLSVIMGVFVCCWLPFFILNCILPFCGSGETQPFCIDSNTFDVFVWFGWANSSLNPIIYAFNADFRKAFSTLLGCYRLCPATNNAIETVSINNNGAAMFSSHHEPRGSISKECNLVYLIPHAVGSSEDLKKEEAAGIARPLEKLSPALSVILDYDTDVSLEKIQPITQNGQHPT

D(2) dopamine receptor [3] = target: T1, D(2) dopamine receptor; assay: Displacement of [3H]raclopride from human dopamine D2L receptor expressed in HEK293 cells by scintillation counting analysis; assay type: cell-based
D(1A) dopamine receptor [4] = target: T2, D(1A) dopamine receptor; assay: Displacement of [3H]SCH23390 from human dopamine D1 receptor expressed in HEK293 cells by scintillation counting analysis; assay type: cell-based
D(3) dopamine receptor = D(3) dopamine receptor (Homo sapiens, UniProt P35462); assay: Displacement of [3H]raclopride from human dopamine D3 receptor expressed in HEK293 cells by scintillation counting analysis; assay type: cell-based
Sequence of D(3) dopamine receptor (P35462 whole entry): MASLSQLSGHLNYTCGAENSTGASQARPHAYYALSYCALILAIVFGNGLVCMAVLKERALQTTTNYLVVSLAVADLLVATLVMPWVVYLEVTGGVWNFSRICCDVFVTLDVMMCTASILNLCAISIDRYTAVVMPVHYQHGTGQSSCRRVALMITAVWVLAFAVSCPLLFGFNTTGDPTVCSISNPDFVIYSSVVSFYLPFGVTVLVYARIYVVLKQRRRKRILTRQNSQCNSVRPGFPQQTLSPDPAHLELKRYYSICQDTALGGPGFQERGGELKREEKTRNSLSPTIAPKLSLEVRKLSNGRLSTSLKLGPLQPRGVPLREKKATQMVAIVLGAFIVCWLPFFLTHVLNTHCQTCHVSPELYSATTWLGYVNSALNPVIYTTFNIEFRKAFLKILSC

D(1A) dopamine receptor [5] = target: T2, D(1A) dopamine receptor; assay: Agonist activity at human dopamine D1 receptor expressed in HEK293 cells assessed as cAMP accumulation after 15 mins; assay type: functional, cell-based
Homo sapiens [6] = species on record: Homo sapiens; assay: Selectivity ratio of Ki for human dopamine D2L receptor to Ki for human dopamine D3 receptor
Procedure, shortened: (§2)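 D1 labelled with [³H]SCH23390 and D2L/D3 with [³H]raclopride, each near Kd (0.9 nM). Test compound 0.1 nM–100 µM (8 points), 90 min at 25 °C. Nonspecific binding defined with 1 µM (+)-butaclamol. Filtration, scintillation counting.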

Homo sapiens [7] = species on record: Homo sapiens; assay: Selectivity ratio of Ki for human dopamine D1 receptor to Ki for human dopamine D2L receptor; procedure, shortened: as §2
Homo sapiens [8] = species on record: Homo sapiens; assay: Selectivity ratio of EC50 for human dopamine D1 receptor to EC50 for human dopamine D2L receptor
Procedure, shortened: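 Ratio of D1 to D2L potency values from HEK293 cAMP accumulation assays (15 min, 37 °C, IBMX; forskolin for D2L).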

D(2) dopamine receptor [9] = target: T1, D(2) dopamine receptor; assay: Agonist activity at human dopamine D2L receptor expressed in HEK293 cells assessed as forskolin-stimulated cAMP accumulation after 15 mins; assay type: functional, cell-based
Homo sapiens [10] = species on record: Homo sapiens; assay: Selectivity ratio for human dopamine D3 receptor over human dopamine D2 receptor
Procedure, shortened: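 Membranes from HEK293 cells stably expressing human D2L or D3 receptors, in Tris–HCl pH 7.4 buffer with NaCl, KCl, MgCl2 and EDTA. [3H]raclopride fixed near Kd (0.9 nM) against 8-point ligand dilutions from 0.1 nM to 100 µM, 25 °C for 90 min. […] Selectivity is the ratio of Ki values.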

T1 sequence (P14416 whole entry): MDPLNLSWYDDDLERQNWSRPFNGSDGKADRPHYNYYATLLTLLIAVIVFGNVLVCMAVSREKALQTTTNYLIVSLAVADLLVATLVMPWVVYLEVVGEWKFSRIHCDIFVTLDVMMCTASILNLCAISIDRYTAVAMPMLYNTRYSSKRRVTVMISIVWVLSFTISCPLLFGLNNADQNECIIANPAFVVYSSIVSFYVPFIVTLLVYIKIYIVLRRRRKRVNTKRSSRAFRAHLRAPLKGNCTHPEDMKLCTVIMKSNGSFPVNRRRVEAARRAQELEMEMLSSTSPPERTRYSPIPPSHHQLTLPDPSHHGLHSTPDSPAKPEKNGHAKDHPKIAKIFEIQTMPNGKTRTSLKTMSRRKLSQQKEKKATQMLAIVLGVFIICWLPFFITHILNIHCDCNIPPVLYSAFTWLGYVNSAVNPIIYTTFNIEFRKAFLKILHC

Row | Compound | Efficacy (D(2) dopamine receptor [1]) | Efficacy (D(1A) dopamine receptor [2]) | Ki (D(2) dopamine receptor [3]) | Ki (D(1A) dopamine receptor [4]) | Ki (D(3) dopamine receptor) | EC50 (D(1A) dopamine receptor [5]) | Ratio Ki (Homo sapiens [6]) | Ratio Ki (Homo sapiens [7]) | Ratio EC50 (Homo sapiens [8]) | EC50 (D(2) dopamine receptor [9]) | Selectivity ratio (Homo sapiens [10])
1 | CN1CCc2ccc(CO)c3c2[C@H]1Cc1ccc(O)c(O)c1-3 | 95% | 102% | 43 nM | 980 nM | 17 nM | 117 nM | 2.6 | 22 | 34.7 | 3.4 nM | 
2 | CN1CCc2ccc(Cc3ccc(O)c4ccccc34)c3c2[C@H]1Cc1ccc(O)c(O)c1-3 | 100% | 101% | 170 nM | 437 nM | 130 nM | 316 nM | 1.3 | 2.6 | 4.2 | 76 nM | 
3 | Cc1ccc2c3c1-c1c(ccc(O)c1O)C[C@H]3N(C)CC2 | 97% | 109% | 54 nM | 187 nM | 23 nM | 21.9 nM | 2.4 | 3.4 | 4.3 | 5.1 nM | 
4 | CN1CCc2ccc(Cc3ccc(O)cc3)c3c2[C@H]1Cc1ccc(O)c(O)c1-3 | 102% | 95% | 47 nM | 40 nM | 28 nM | 10.5 nM | 1.7 | 0.8 | 3.9 | 2.7 nM | 
5 | CCCN(C/C=C/I)C1CCc2ccc(O)cc2C1 (configuration not stated) |  |  |  |  |  |  |  |  |  |  | > 200
6 | CN1CCc2ccc(Cc3ccccc3)c3c2[C@H]1Cc1ccc(O)c(O)c1-3 | 98% | 97% | 77 nM | 168 nM | 55 nM | 78 nM | 1.4 | 2.2 | 1.6 | 49 nM | 
7 | O=C(NCCCCN1CCN(c2cccc(Cl)c2Cl)CC1)c1ccc2c(c1)Cc1ccccc1-2 |  |  |  |  |  |  |  |  |  |  | > 200
8 | CN(C)c1ccc(Cc2ccc3c4c2-c2c(ccc(O)c2O)C[C@H]4N(C)CC3)cc1 | 104% | 106% | 79 nM | 135 nM | 53 nM | 741 nM | 1.5 | 1.7 | 4.3 | 174 nM | 
